The sample as a whole holds a higher share of hits than the screen did.
CHOP inh – inhibitors of CHOP promoter induction, primary screen, cell-based, unfolded protein response, luciferase reporter; CHO-K1 CHOP-promoter luciferase, tunicamycin-induced, 15-18 h; 220,000 tested, 3.8% active; inhibition, % at 10 µM;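 active means compounds that reduced the stress-induced luciferase reporter signal by more than about 70% of percent inhibition, limit read from the data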;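 further: 0% = tunicamycin plus vehicle and 100% = wells without tunicamycin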
CHOP UPR activ – activators of apoptotic CHOP UPR arm, primary screen, cell-based, CHO-CHOP luciferase reporter, luminescence, uHTS; AID 449763, 2010; activation, % at 10 µM; 330,000 tested, 0.34% active; UPR activation; percent of tunicamycin response over DMSO baseline;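 active means at 10 µM dose, activation of 40% or more, normalized to positive control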;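 further: 100% = tunicamycin at 10 µg/mL and 0% = DMSO alone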
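Dosing – one dose, 10 µM in 0.5% DMSO · System – CHO-CHOP cells, stable luciferase reporter of PERK-eIF2a-CHOP signalling · Input – 500 cells/well · Control set – tunicamycin 10 µg/mL final as positive, DMSO-only wells as negative · Timing – 6 h compound treatment, 37 °C · Measure – % activation vs tunicamycin · Technique – luminescence read with Steady-Glo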
Jurkat NFkB inh – inhibitors of induced NF-kB luciferase reporter, primary screen, TCR NF-kB activation inhibitor project, cell-based, luminescence, uHTS. Jurkat, PMA/ionomycin-induced NF-kB luciferase reporter. inhibition, % at 4 µM. 330,000 tested, 0.53% active; in the data active means inhibition above about 50%
XBP1 UPR activ – activators of adaptive XBP1 UPR arm, primary screen, cell-based, CHO-XBP1 luciferase reporter, luminescence, uHTS | IRE1-XBP1 UPR activation; percent of tunicamycin response, DMSO as zero | activation, % at 20 µM | 330,000 tested, 0.33% active;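 active means versus positive control, 20 µM dose yields 30% or more activation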;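 further: 100% = tunicamycin at 10 µg/mL and 0% = DMSO only wells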
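Material: CHO-XBP1 cells stably carrying IRE1-XBP1-driven luciferase reporter / Amount: 1000 cells per well / Compound: 20 µM, 1% DMSO / Times: 6 h treatment, 37 °C / Detection: luciferase luminescence / Measure: % activation of reporter signal versus tunicamycin and DMSO controls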
697 NFkB inh – inhibitors of PMA/ionomycin-induced NF-kB reporter, 697 cells, primary screen, B-cell NF-kB inhibitor project, cell-based, luminescence, uHTS. 697 B-cell NF-kB luciferase reporter, 16 h. inhibition, % at 4 µM. 330,000 tested, 0.33% active. AID 435022, 2010; in the data active means inhibition above about 35%
Active calls of the source: *; . = no result given.

SMILES	CHOP inh	CHOP UPR activ	Jurkat NFkB inh	XBP1 UPR activ	697 NFkB inh
Cc1cc(C)cc(C(=O)Oc2cc(C)[nH]c(=O)c2[N+](=O)[O-])c1	.	0	11	-6	8
CCCCCCCCNC(=O)/C(C#N)=C/c1ccc(SC)cc1	93*	3	15	0	3
CN1CCC(N(CCc2ccccc2)C(=O)CCC(=O)O)CC1	.	0	-21	-3	-27
Cc1cccc(OCC(=O)Nc2cccc3nsnc23)c1	44	2	-10	-3	-4
CC1CCc2c(sc(NC(=O)CSc3nnc(-c4ccccc4)o3)c2C#N)C1 (stereo not given)	74*	1	1	-2	-11
COc1ccc(C(=O)N2CCN(Cc3ccc(OC)c(OC)c3)CC2)cc1	.	1	7	0	4
O=C1N(Cc2ccc(F)cc2Cl)c2ccccc2C12OCCCO2	80*	1	-2	8	22
Cc1ccc(-c2noc(CN3CCN(c4ccccc4F)CC3)n2)cc1	74*	1	1	-1	-4
COc1ccc(/C=N/NC(=O)c2cccc(C(=O)N/N=C/c3ccc(OC)c(OC)c3)n2)cc1OC	.	-1	-15	-4	5
Cc1[nH]c2ccccc2c1C(=O)CSc1nc2ncc(Cl)cc2[nH]1	86*	-1	-18	-3	-8
CCOC(=O)c1ccc(NC(=O)c2nc[nH]c2C(=O)N[C@H](C)c2ccccc2)cc1	70*	1	1	3	4
COc1cccc(/C=N/n2c(C3CCCCC3)n[nH]c2=S)c1OC	.	-1	-16	-4	-18
COc1cc(OC)cc(-c2nc3ccccc3c(=O)n2OC(=O)c2ccccc2C)c1	94*	0	-7	22	19
CC/C(=N/NC(=O)CNc1ccc(Cl)cc1C)c1ccccc1	70*	-1	-9	-1	-8
O=C(/C=C/c1ccccc1F)N1CCN(c2ccccn2)CC1	.	1	0	2	1
S=c1[nH]nc(CSc2nc3ccccc3s2)n1C1CCCCC1	87*	2	6	-2	-11
CC(C)(C)c1ccc(SCCc2cccnc2)cc1	-34	8	-80	1	-119
CCOc1c(C)cc(S(=O)(=O)NCc2ccccn2)c(C)c1C	.	1	-4	-5	-6
Cc1ccccc1OCC(=O)NC(=S)Nc1ccc(S(=O)(=O)NC2CCCCC2)cc1	77*	-2	7	-4	-8
Cc1ccc(-c2noc(COc3ccccc3C)n2)cc1	90*	3	-23	0	-17
COc1cccc(N2CCN(C(=O)CN(c3cc(C)cc(C)c3)S(=O)(=O)c3c(C)noc3C)CC2)c1	.	-1	6	-8	-23
Cc1cc(C)cc(Oc2nc(C(F)(F)F)nc3ccccc23)c1	72*	0	49	-1	-1
CN(C(=O)c1ccccc1)c1nc2ccccc2s1	72*	-2	-132	-10	-175
c1csc(CSc2nc3ccccc3s2)c1	86*	3	-97	2	-110
C=CCn1c(SCC(=O)NCCCC)nc2scc(-c3ccco3)c2c1=O	93*	-1	-3	-1	-2
SMILES	CHOP inh	CHOP UPR activ	Jurkat NFkB inh	XBP1 UPR activ	697 NFkB inh
CCC(=O)N1CCN(c2nc(-c3ccccc3)c3c(c2C#N)CCCC3)CC1	73*	0	8	3	6
COc1ccccc1Cn1c(=O)c2ccccc2n2c(SCC(=O)N3CCCCC3)nnc12	27	2	-15	-4	-11
CCCc1nnc(NC(=O)Cn2c(=O)oc3ccccc32)s1	11	-1	-20	2	-29
Cc1ccc(C(=O)NCCC(=O)N2CCC3(CC2)NCCc2[nH]cnc23)cc1C	.	2	7	-6	0
O=C1CN(C(=O)COC(=O)c2ccc(Cl)c(S(=O)(=O)N3CCCCC3)c2)c2ccccc2N1	.	1	12	-2	-7
Cc1ccc(S(=O)(=O)NC(CC(=O)O)c2ccccc2)cc1 (stereo not given)	35	-2	4	-2	8
CCCn1c(N/N=C\C=C\c2ccccc2)nc2c1c(=O)[nH]c(=O)n2C	93*	0	-9	4	9
FC(F)Oc1ccc(/C=N/NC(=S)Nc2cc(C(F)(F)F)ccc2Cl)cc1	76*	0	5	-1	-17
O=C(NC(Cc1ccccc1)C(=O)O)NC12CC3CC(CC(C3)C1)C2 (stereo not given)	.	2	0	-7	14
Cc1ccc(CN2CC(C(=O)NCCCSc3ccccc3)CC2=O)cc1 (stereo not given)	.	-1	4	-2	3
COC(=O)CNc1nc(Cl)nc(Nc2ccc(Cl)cc2)n1	74*	3	20	-1	-5
CCCn1c(C(=O)OC)cc2c1ccn2-c1ccc(F)cc1	71*	3	-1	3	-12
COc1cc(CN2CCCC(CCC(=O)NCc3ccc(C)o3)C2)cc2c1OCO2 (stereo not given)	86*	4	3	0	18
Cc1ccc(-c2n[nH]c(=S)n2/N=C/C=C\c2ccccc2[N+](=O)[O-])cc1	91*	0	7	-1	-8
COC(=O)c1ccc(/C=C2/SC(=S)N(CCCC(=O)Nc3ccccn3)C2=O)cc1	77*	-7	-8	-5	-11
O=C(N/N=C\c1cc(Cl)ccc1O)c1ccc(S(=O)(=O)N2CCCCC2)cc1	81*	-2	32	3	-67
Cc1ccc(C2c3c(oc4ccccc4c3=O)C(=O)N2c2nnc(C(C)C)s2)o1 (stereo not given)	85*	-1	-3	3	2
Cc1ccc(NC(=O)COC(=O)[C@H](C)NC(=O)c2ccccc2)cc1S(=O)(=O)N1CCOCC1	-7	0	-3	-1	24
COC(=O)c1cc(Br)c(=O)n(-c2cc(C)on2)c1	1	-1	-1	1	4
N#CC1=C(N)C2=CCCC[C@H]2[C@H](c2ccccc2)C1(C#N)C#N	-13	-2	-10	-4	3
Cc1ccccc1-c1cc(-c2ccccc2O)n[nH]1	80*	5	-106	1	-166
N#CC(C#N)=C1C=CC=CN1/C(=C\c1ccco1)C(=O)c1ccc(-c2ccccc2)cc1	107*	.	.	.	.
Cc1cccc(Nc2nc3c(s2)CCCC3)c1	2	.	.	.	.
O=C(NC1CCCCCC1)c1cc2n(n1)C(C(F)(F)F)CC(c1ccco1)N2 (stereo not given)	74*	-3	-10	-2	-15
C=C(C)C(=O)Nc1cccc(C2=NOC3(C2)C[C@H](C(N)=O)N(C(=O)c2ccccc2C(=O)c2ccccc2)C3)c1 (stereo not given in full)	-49	0	11	-1	23
